This is a sample that favours compounds with a hit; in the whole collection about 5% have one here.
Beta cell apopt: blocks beta cell apoptosis. hit rate 0.8% among 300,000. protection from apoptosis, % (no concentration beside the values). INS-1E cytokine-induced death, ATP luminescence, 48 h; percent of positive-control rescue, neutral wells zero;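 active means Every replicate reaches about 75%, or at least half do and their mean reaches it too, limit read from the data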;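 further: higher means more ATP so stronger rescue from cytokine killing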
CHOP UPR activ: apoptotic UPR (CHOP) activation; CHO-CHOP luciferase reporter, luminescence; percent of tunicamycin response over DMSO baseline; activation, % at 10 µM; hit rate 0.34% among 330,000; AID 449763;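 active means at 10 µM dose, activation of 40% or more, normalized to positive control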
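Evaluation: % reporter activation, DMSO baseline versus tunicamycin full activation; System: CHO-CHOP luciferase reporter cell line; Input: 500 cells/well; Incubation: 6 h compound treatment, 37 °C; Measured by: Steady-Glo luciferase luminescence; Dosing: one dose, 10 µM in 0.5% DMSO; Buffer or medium: F12 medium, 10% FBS; Benchmarks: positive tunicamycin 10 µg/mL, negative DMSO alone.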
XBP1 UPR activ: adaptive UPR (XBP1) activation | CHO-XBP1 luciferase reporter, IRE1-XBP1 UPR activation, luminescence; percent of tunicamycin response, DMSO as zero | activation, % at 20 µM | hit rate 0.33% among 330,000 | AID 463104;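 active means versus positive control, 20 µM dose yields 30% or more activation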
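assay system = CHO-XBP1 luciferase reporter cells | amount = 1000 cells/well | buffer or medium = F12 plus 10% FBS | compound dosing = single point, 20 µM final compound, 1% DMSO | incubation = 16-18 h cell attachment at 37 °C, then 6 h compound exposure | detection = Steady-Glo luminescence read | controls = tunicamycin 10 µg/mL and vehicle-only wells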
Mdm2-MdmX inh: human Mdm2/MdmX binding inhibition | O15151+Q00987 | SaOS-2 split-luciferase Mdm2/MdmX complementation, luminescence | inhibition, % at 8 µM | hit rate 3% among 330,000 | AID 485346;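 active means inhibition of at least 50% at 8 µM in the primary screen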
Target sequence (O15151 whole entry, looked up): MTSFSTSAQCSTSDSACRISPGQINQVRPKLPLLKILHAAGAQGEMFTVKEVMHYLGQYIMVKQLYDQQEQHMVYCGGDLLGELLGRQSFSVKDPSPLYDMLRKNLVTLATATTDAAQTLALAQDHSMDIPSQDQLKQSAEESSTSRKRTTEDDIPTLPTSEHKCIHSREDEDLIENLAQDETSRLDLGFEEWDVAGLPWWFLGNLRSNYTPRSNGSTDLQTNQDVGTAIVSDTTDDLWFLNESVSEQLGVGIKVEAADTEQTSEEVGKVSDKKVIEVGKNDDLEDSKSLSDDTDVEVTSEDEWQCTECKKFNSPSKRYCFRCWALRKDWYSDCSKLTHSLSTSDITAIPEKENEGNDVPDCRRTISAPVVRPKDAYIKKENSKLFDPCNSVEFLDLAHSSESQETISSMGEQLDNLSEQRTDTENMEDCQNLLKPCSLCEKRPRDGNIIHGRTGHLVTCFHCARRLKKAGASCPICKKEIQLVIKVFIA
Target sequence (Q00987 whole entry, looked up): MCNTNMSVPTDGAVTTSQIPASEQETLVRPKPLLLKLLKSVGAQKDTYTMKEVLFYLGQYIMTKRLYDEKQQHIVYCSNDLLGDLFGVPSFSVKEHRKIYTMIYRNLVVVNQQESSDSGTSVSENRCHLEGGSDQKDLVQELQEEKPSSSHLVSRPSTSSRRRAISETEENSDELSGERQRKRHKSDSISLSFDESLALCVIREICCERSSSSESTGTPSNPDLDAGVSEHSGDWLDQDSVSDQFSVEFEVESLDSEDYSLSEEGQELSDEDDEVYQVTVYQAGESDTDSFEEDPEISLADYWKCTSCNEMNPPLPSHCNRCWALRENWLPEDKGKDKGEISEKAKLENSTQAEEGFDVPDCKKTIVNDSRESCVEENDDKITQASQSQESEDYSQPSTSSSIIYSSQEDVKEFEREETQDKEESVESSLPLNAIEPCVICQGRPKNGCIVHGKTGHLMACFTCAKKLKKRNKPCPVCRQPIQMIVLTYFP
T cruzi inh: T. cruzi replication inhibition; inhibition, % (concentration not given with the values); T. cruzi beta-gal in NIH3T3, luminescence, 90 h; hit rate 1.4% among 300,000; AID 1885;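 active means mean inhibition across valid replicates above about 55%, limit read from the data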;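 further: signal also drops with host cell toxicity which is not excluded here; higher percent means less beta-gal luminescence so fewer parasites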
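Test system: β-gal T. cruzi (Tulahuen C4) inside NIH/3T3 cells / Quantity: 5,000 cells/well / Measured by: luminescence from GalScreen with 0.05% NP40, read after 60 min / Medium: DMEM plus 2% FBS / Measure: parasite load inhibition, % / Reagent: Tulahuen C4 trypomastigotes, 5000/well / Schedule: co-culture of at least 90 h after 3 h attachment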
CSC inhib: blocks cancer stem cells; cancer stem cell-like cells viability, luminescence; inhibition, % at 7.5 µM; hit rate 1.1% among 300,000; AID 2717; in the data active means inhibition above about 75%; tested in HMLE shEcad cells
Mdm2-MdmX conf: human Mdm2/MdmX binding inhibition, confirmed; AID 489028; luminescent assay; shares compounds with Mdm2-MdmX inh; inhibition, % at 8 µM; hit rate 55% among 10,000; in the data active means inhibition above about 40%
FLuc counter: counter-screen for Mdm2/MdmX inhibitors: full-length luciferase; shares compounds with Mdm2-MdmX inh; inhibition, % at 8 µM; SaOS-2 full-length luciferase counterscreen, luminescence; hit rate 77% among 6,200;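 active means mean inhibition at 8 µM reaching about 37%, which flags the compound as non-specific, limit read from the data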;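 further: p53-null SaOS-2 cells with luciferase driven by a doxycycline-inducible promoter; compound on cells about two nights before reading with doxycycline added after day one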
Numbers stand for hits.

COC(=O)[C@@H](CC(C)C)N(Cc1ccccc1)S(=O)(=O)N(Cc1ccccc1)[C@@H](CC(C)C)C(=O)OC was read as Beta cell apopt inactive, CHOP UPR activ inactive, XBP1 UPR activ inactive, Mdm2-MdmX inh inactive and CSC inhib inactive.
`Oc1c(C(c2ccccn2)N2CCCCC2)cc(Cl)c2cccnc12` (stereo not drawn) gave Beta cell apopt inactive, CHOP UPR activ inactive, XBP1 UPR activ inactive, Mdm2-MdmX inh 65.3, T cruzi inh inactive, CSC inhib inactive, Mdm2-MdmX conf 46.4 and FLuc counter 42.7.
CCOC(=O)Cc1[nH]nc2c1C(c1ccoc1)C(C#N)=C(N)O2 (stereo not drawn) was read as Beta cell apopt inactive, CHOP UPR activ inactive, XBP1 UPR activ inactive, Mdm2-MdmX inh inactive, T cruzi inh inactive and CSC inhib inactive.
Screening Cc1cc(C)n2nc(N)c(N=Nc3ccc4c(c3)OCO4)c2n1 returned Beta cell apopt inactive, CHOP UPR activ inactive, XBP1 UPR activ inactive, Mdm2-MdmX inh 57, T cruzi inh inactive, CSC inhib inactive and Mdm2-MdmX conf inactive.
For N#Cc1c(-c2ccc(Br)cc2)cc(-c2cccnc2)nc1N the results were Beta cell apopt inactive, CHOP UPR activ inactive, XBP1 UPR activ inactive, Mdm2-MdmX inh inactive, T cruzi inh inactive and CSC inhib inactive.
Screening CSc1ccccc1C(=O)N1CCCC(CCC(=O)NCc2ccc(F)c(F)c2)C1 (stereo not drawn) returned Beta cell apopt inactive, CHOP UPR activ inactive, XBP1 UPR activ inactive, Mdm2-MdmX inh inactive, T cruzi inh inactive and CSC inhib inactive.
COc1cc(NC(=O)c2c(F)c(F)c(F)c(F)c2F)c(OC)cc1Cl was read as Beta cell apopt inactive, CHOP UPR activ inactive, XBP1 UPR activ inactive, Mdm2-MdmX inh 78.4, T cruzi inh inactive, CSC inhib inactive, Mdm2-MdmX conf 46.5 and FLuc counter 53.4.
For Cc1cc(N2CCN(C)CC2)nc2ccc(NC(=S)N3CCN(c4cccc(Cl)c4)CC3)cc12 the results were Beta cell apopt inactive, CHOP UPR activ inactive, XBP1 UPR activ inactive, Mdm2-MdmX inh inactive, T cruzi inh inactive and CSC inhib inactive.
For Cc1ccc(COc2ccccc2-c2cc(C(=O)N/N=C/c3cccnc3)[nH]n2)cc1 the results were Beta cell apopt inactive, CHOP UPR activ inactive, XBP1 UPR activ inactive, Mdm2-MdmX inh 55.3, T cruzi inh inactive, CSC inhib 77.5, Mdm2-MdmX conf 58.6 and FLuc counter 71.7.
Screening CCN(CC)CCCNC(=O)c1sc2ncn(CC(=O)Nc3ccc(C)c(Cl)c3)c(=O)c2c1C returned Beta cell apopt inactive, CHOP UPR activ inactive, XBP1 UPR activ inactive, Mdm2-MdmX inh 53, T cruzi inh inactive, CSC inhib inactive and Mdm2-MdmX conf inactive.
For Cn1nnnc1SCC(=O)N1CCN(S(=O)(=O)c2ccc(Cl)cc2)CC1 the results were CHOP UPR activ inactive, XBP1 UPR activ inactive, Mdm2-MdmX inh 70, T cruzi inh inactive, CSC inhib inactive and Mdm2-MdmX conf inactive.
Screening O=C(NC(=S)Nc1ccccc1N1CCN(C(=O)c2ccccc2)CC1)c1cccs1 returned Beta cell apopt inactive, CHOP UPR activ inactive, XBP1 UPR activ inactive, Mdm2-MdmX inh inactive, T cruzi inh inactive and CSC inhib inactive.
`C=CC(=O)N1c2ccccc2Sc2ccc(NC(=O)OCC)cc21` gave Beta cell apopt inactive, CHOP UPR activ inactive, XBP1 UPR activ inactive, Mdm2-MdmX inh 87, T cruzi inh inactive, CSC inhib inactive, Mdm2-MdmX conf 41 and FLuc counter inactive.
`O=C(CN(CC1CCCO1)C(=O)CNS(=O)(=O)c1ccc(F)cc1)NCc1ccc(F)cc1` (stereo not drawn) gave Beta cell apopt inactive, CHOP UPR activ inactive, XBP1 UPR activ inactive, Mdm2-MdmX inh inactive, T cruzi inh inactive and CSC inhib inactive.
Screening COc1ccc(CNC(=O)C/C(C)=N/NC(=O)COc2ccc(C)cc2Br)cc1 returned Beta cell apopt inactive, CHOP UPR activ inactive, XBP1 UPR activ inactive, Mdm2-MdmX inh 56.8, T cruzi inh inactive, CSC inhib inactive and Mdm2-MdmX conf inactive.
Screening Cc1ccccc1C(=O)N1CCN(c2ccc(NC(=O)c3ccc([N+](=O)[O-])o3)cc2)CC1 returned Beta cell apopt inactive, CHOP UPR activ inactive, XBP1 UPR activ inactive, Mdm2-MdmX inh 71.8, T cruzi inh 58.0, CSC inhib 90.9, Mdm2-MdmX conf 76.0 and FLuc counter 90.5.
CN1Cc2sc(NC(=S)NC(=O)c3ccccc3)c(C#N)c2CC1(C)C was read as Beta cell apopt inactive, CHOP UPR activ inactive, XBP1 UPR activ inactive, Mdm2-MdmX inh 58.2, T cruzi inh inactive, CSC inhib inactive, Mdm2-MdmX conf 62.0 and FLuc counter 61.0.
Screening NCC12CC3CC(C1)CC(c1ccc(Cl)cc1)(C3)C2 returned Beta cell apopt inactive, CHOP UPR activ inactive, XBP1 UPR activ inactive, Mdm2-MdmX inh 96, T cruzi inh 64, CSC inhib inactive and Mdm2-MdmX conf inactive.
`O=C(Nc1ccc(O)c(-c2nc3ccccc3s2)c1)c1cccs1` gave Beta cell apopt inactive, CHOP UPR activ inactive, XBP1 UPR activ inactive, Mdm2-MdmX inh inactive, T cruzi inh inactive and CSC inhib inactive.
`COc1ccc(NC(=O)c2cc(-c3cc(Cl)ccc3O)n[nH]2)c(OC)c1` gave Beta cell apopt inactive, CHOP UPR activ inactive, XBP1 UPR activ inactive, Mdm2-MdmX inh 69, T cruzi inh inactive, CSC inhib inactive and Mdm2-MdmX conf inactive.
For COc1ccc(NC(C)=O)cc1S(=O)(=O)N1CCN(C/C=C/c2ccccc2)CC1 the results were Beta cell apopt inactive, CHOP UPR activ inactive, XBP1 UPR activ inactive, Mdm2-MdmX inh inactive, T cruzi inh inactive and CSC inhib inactive.
COc1ccc(C2CC(c3ccccc3)=NN2C(=O)COC(=O)c2cccc(O)c2)cc1 (stereo not drawn) was read as Beta cell apopt inactive, CHOP UPR activ inactive, XBP1 UPR activ inactive, Mdm2-MdmX inh 54.9, CSC inhib inactive and Mdm2-MdmX conf inactive.
`Cc1ccccc1OC(=O)c1cccc(S(=O)(=O)N2CCN(C)CC2)c1` gave Beta cell apopt inactive, CHOP UPR activ inactive, XBP1 UPR activ inactive, Mdm2-MdmX inh inactive and CSC inhib inactive.
Screening CCOc1ccc(-c2cc(C(=O)Nc3ccc4c(c3)OCCO4)c3ccccc3n2)cc1 returned Beta cell apopt inactive, CHOP UPR activ inactive, XBP1 UPR activ inactive, Mdm2-MdmX inh 50.5, T cruzi inh inactive, CSC inhib inactive, Mdm2-MdmX conf 40.4 and FLuc counter 97.4.
Screening O=C(NC1CCCCC1)C(c1cccnc1)N(C(=O)c1csnn1)c1ccc(F)cc1 (stereo not drawn) returned Beta cell apopt inactive, CHOP UPR activ inactive, XBP1 UPR activ inactive, Mdm2-MdmX inh inactive, T cruzi inh inactive and CSC inhib inactive.

Compound activity: PubChem BioAssay, several laboratories
